Converted amounts (≈) assume the structure as drawn.
Key:
Format in all cases: functional
[1] = tested on: Mycobacterium tuberculosis; experiment: Antitubercular activity against Mycobacterium tuberculosis H37Rv after 7 days by resazurin microtiter assay; conditions: 168 h
[2] = tested on: Escherichia coli; experiment: Antibacterial activity against Escherichia coli ATCC 25922 after 24 hrs by broth dilution method; conditions: ATCC 25922, 24 h
How it was run: (§1)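 Nutrient broth containing logarithmic twofold serial dilutions of compound, inoculated with about 5 × 10⁵ CFU/mL of actively dividing bacteria, incubated 24 h at 37 °C. Growth was read visually and spectrophotometrically. MIC was the lowest concentration (highest dilution) that arrested growth. Ciprofloxacin served as standard.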

[3] = tested on: Klebsiella pneumoniae; experiment: Antibacterial activity against Klebsiella pneumoniae after 24 hrs by broth dilution method; how it was run: as §1
[4] = tested on: Staphylococcus aureus; experiment: Antibacterial activity against Staphylococcus aureus ATCC 25923 after 24 hrs by broth dilution method; conditions: ATCC 25923, 24 h; how it was run: as §1
[5] = tested on: Pseudomonas aeruginosa; experiment: Antibacterial activity against Pseudomonas aeruginosa ATCC 27853 after 24 hrs by broth dilution method; conditions: ATCC 27853, 24 h; how it was run: as §1
[6] = tested on: Candida albicans; experiment: Antifungal activity against Candida albicans after 48 hrs by […]

SMILES | MIC [1] | MIC [2] | MIC [3] | MIC [4] | MIC [5] | MIC [6]
Oc1ccccc1-c1nnc(-c2cc(Br)c(Br)[nH]2)o1 | 36.5 µg/mL (≈ 94.8 µM) | 3.12 µg/mL (≈ 8.12 µM) | 100 µg/mL (≈ 260 µM) | 1.56 µg/mL (≈ 4.05 µM) | 12.5 µg/mL (≈ 32.5 µM) | 6.25 µg/mL (≈ 16.2 µM)
Brc1cc(-c2nnc(/C=C/c3ccccc3)o2)[nH]c1Br | 78.5 µg/mL (≈ 199 µM) | 12.5 µg/mL (≈ 31.6 µM) | 100 µg/mL (≈ 253 µM) | 3.12 µg/mL (≈ 7.91 µM) | 6.25 µg/mL (≈ 15.8 µM) | 12.5 µg/mL (≈ 31.6 µM)
Oc1ccc(-c2nnc(-c3cc(Br)c(Br)[nH]3)o2)cc1 | 25 µg/mL (≈ 64.9 µM) | 12.5 µg/mL (≈ 32.5 µM) | 100 µg/mL (≈ 260 µM) | 12.5 µg/mL (≈ 32.5 µM) | 6.25 µg/mL (≈ 16.2 µM) | 12.5 µg/mL (≈ 32.5 µM)
Fc1ccc(Cl)c(-c2nnc(-c3cc(Br)c(Br)[nH]3)o2)c1 | 6.5 µg/mL (≈ 15.4 µM) | 1.56 µg/mL (≈ 3.7 µM) | 100 µg/mL (≈ 237 µM) | 1.56 µg/mL (≈ 3.7 µM) | 6.25 µg/mL (≈ 14.8 µM) | 12.5 µg/mL (≈ 29.7 µM)
O=[N+]([O-])c1ccc(-c2nnc(-c3cc(Br)c(Br)[nH]3)o2)cc1 | 9 µg/mL (≈ 21.7 µM) | 1.56 µg/mL (≈ 3.77 µM) | 100 µg/mL (≈ 242 µM) | 1.56 µg/mL (≈ 3.77 µM) | 6.25 µg/mL (≈ 15.1 µM) | 1.56 µg/mL (≈ 3.77 µM)
Brc1cc(-c2nnc(-c3cc(Br)c(Br)[nH]3)o2)[nH]c1Br | 3.5 µg/mL (≈ 6.79 µM) | 1.56 µg/mL (≈ 3.02 µM) | 100 µg/mL (≈ 194 µM) | 1.56 µg/mL (≈ 3.02 µM) | 6.25 µg/mL (≈ 12.1 µM) | 1.56 µg/mL (≈ 3.02 µM)
Brc1cc(-c2nnc(-c3ccccc3)o2)[nH]c1Br | 98.7 µg/mL (≈ 267 µM) | 12.5 µg/mL (≈ 33.9 µM) | 100 µg/mL (≈ 271 µM) | 6.25 µg/mL (≈ 16.9 µM) | 6.25 µg/mL (≈ 16.9 µM) | 12.5 µg/mL (≈ 33.9 µM)
COc1cc(/C=C/c2nnc(-c3cc(Br)c(Br)[nH]3)o2)ccc1O | 112 µg/mL (≈ 255 µM) | 12.5 µg/mL (≈ 28.3 µM) | 100 µg/mL (≈ 227 µM) | 1.56 µg/mL (≈ 3.54 µM) | 12.5 µg/mL (≈ 28.3 µM) | 12.5 µg/mL (≈ 28.3 µM)
Brc1cc(-c2nnc(-c3ccncc3)o2)[nH]c1Br | 3.5 µg/mL (≈ 9.46 µM) | 12.5 µg/mL (≈ 33.8 µM) | 100 µg/mL (≈ 270 µM) | 1.56 µg/mL (≈ 4.22 µM) | 12.5 µg/mL (≈ 33.8 µM) | 12.5 µg/mL (≈ 33.8 µM)
Brc1cc(-c2nnc(/C=C/C3=COc4ccccc4C3)o2)[nH]c1Br | 2 µg/mL (≈ 4.45 µM) | 3.12 µg/mL (≈ 6.96 µM) | 100 µg/mL (≈ 223 µM) | 1.56 µg/mL (≈ 3.47 µM) | 12.5 µg/mL (≈ 27.8 µM) | 12.5 µg/mL (≈ 27.8 µM)
Sc1nnc(-c2cc(Br)c(Br)[nH]2)o1 | 54.5 µg/mL (≈ 168 µM) | 12.5 µg/mL (≈ 38.5 µM) | 100 µg/mL (≈ 308 µM) | 12.5 µg/mL (≈ 38.5 µM) | 12.5 µg/mL (≈ 38.5 µM) | 12.5 µg/mL (≈ 38.5 µM)
CSc1nnc(-c2cc(Br)c(Br)[nH]2)o1 | 89.5 µg/mL (≈ 264 µM) | 12.5 µg/mL (≈ 36.9 µM) | 100 µg/mL (≈ 295 µM) | 12.5 µg/mL (≈ 36.9 µM) | 25 µg/mL (≈ 73.7 µM) | 12.5 µg/mL (≈ 36.9 µM)
CCSc1nnc(-c2cc(Br)c(Br)[nH]2)o1 | 118 µg/mL (≈ 334 µM) | 12.5 µg/mL (≈ 35.4 µM) | 100 µg/mL (≈ 283 µM) | 12.5 µg/mL (≈ 35.4 µM) | 25 µg/mL (≈ 70.8 µM) | 12.5 µg/mL (≈ 35.4 µM)
Brc1cc(-c2nnc(Sc3ccccc3)o2)[nH]c1Br | 23.5 µg/mL (≈ 58.6 µM) | 12.5 µg/mL (≈ 31.2 µM) | 100 µg/mL (≈ 249 µM) | 12.5 µg/mL (≈ 31.2 µM) | 25 µg/mL (≈ 62.3 µM) | 6.25 µg/mL (≈ 15.6 µM)
O=C(CSc1nnc(-c2cc(Br)c(Br)[nH]2)o1)c1ccccc1 | 1.5 µg/mL (≈ 3.39 µM) | 3.12 µg/mL (≈ 7.05 µM) | 100 µg/mL (≈ 226 µM) | 12.5 µg/mL (≈ 28.2 µM) | 12.5 µg/mL (≈ 28.2 µM) | 1.56 µg/mL (≈ 3.52 µM)
O=C(Cc1ccccc1)c1nnc(-c2cc(Br)c(Br)[nH]2)o1 | 146 µg/mL (≈ 355 µM) | 3.12 µg/mL (≈ 7.6 µM) | 100 µg/mL (≈ 243 µM) | 3.12 µg/mL (≈ 7.6 µM) | 12.5 µg/mL (≈ 30.4 µM) | 12.5 µg/mL (≈ 30.4 µM)
Nc1ccc(-c2nnc(-c3cc(Br)c(Br)[nH]3)o2)cc1 | 16.5 µg/mL (≈ 43 µM) | 1.56 µg/mL (≈ 4.06 µM) | 100 µg/mL (≈ 260 µM) | 3.12 µg/mL (≈ 8.14 µM) | 6.25 µg/mL (≈ 16.3 µM) | 12.5 µg/mL (≈ 32.5 µM)
Clc1ccc(-c2nnc(-c3cc(Br)c(Br)[nH]3)o2)cc1 | 9.5 µg/mL (≈ 23.5 µM) | 1.56 µg/mL (≈ 3.87 µM) | 100 µg/mL (≈ 248 µM) | 1.56 µg/mL (≈ 3.87 µM) | 6.25 µg/mL (≈ 15.5 µM) | 12.5 µg/mL (≈ 31 µM)
COc1ccc(-c2nnc(-c3cc(Br)c(Br)[nH]3)o2)cc1 | 56.5 µg/mL (≈ 142 µM) | 3.12 µg/mL (≈ 7.83 µM) | 100 µg/mL (≈ 251 µM) | 3.12 µg/mL (≈ 7.83 µM) | 6.25 µg/mL (≈ 15.7 µM) | 12.5 µg/mL (≈ 31.3 µM)
Clc1ccc(-c2nnc(-c3cc(Br)c(Br)[nH]3)o2)c(Cl)c1 | 1.6 µg/mL (≈ 3.65 µM) | 12.5 µg/mL (≈ 28.5 µM) | 100 µg/mL (≈ 228 µM) | 6.25 µg/mL (≈ 14.3 µM) | 6.25 µg/mL (≈ 14.3 µM) | 12.5 µg/mL (≈ 28.5 µM)
C[C@@H]1[C@H](O)[C@@H](C)/C=C/C=C/C=C/C=C/C=C/C=C/C=C/[C@H](O[C@@H]2O[C@H](C)[C@@H](O)[C@H](N)[C@@H]2O)C[C@@H]2O[C@](O)(C[C@@H](O)C[C@@H](O)[C@H](O)CC[C@@H](O)C[C@@H](O)CC(=O)O[C@H]1C)C[C@H](O)[C@H]2C(=O)O [AMPHOTERICIN B] | – | – | – | – | – | 1.56 µg/mL (≈ 1.69 µM)
O=C(O)c1cn(C2CC2)c2cc(N3CCNCC3)c(F)cc2c1=O [CIPROFLOXACIN] | – | – | 1.56 µg/mL (≈ 4.71 µM) | 1.56 µg/mL (≈ 4.71 µM) | 3.12 µg/mL (≈ 9.43 µM) | –
NNC(=O)c1ccncc1 [ISONIAZID] | 0.4 µg/mL (≈ 2.92 µM) | – | – | – | – | –

Source: ChEMBL document CHEMBL2150987, “Synthesis and evaluation of novel 1,3,4-oxadiazole derivatives of marine bromopyrrole alkaloids as antimicrobial agent” (2012)
